ChEMBL document CHEMBL3525975, “Acetylenic linkers in lead compounds: a study of the stability of the propargyl-linked antifolates” (Drug Metab Dispos, 2012)
≈ marks a conversion by molar mass, not a printed value. One block for each compound: values may come before it.

Key:
[1] = Kinetic solubility of the compound; assay type: physicochemical; conditions: read-out: Kinetic_solubility
Summary of the method: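 20 or 40 mM DMSO stocks diluted into filtered water with or without 200 μg/ml methylcellulose. Centrifuged, held 30 min at room temperature, then reversed-phase HPLC (50% ACN / 50 mM potassium phosphate pH 7.0, isocratic). Solubility taken as the highest concentration where absorbance stays linear with log concentration.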

[2] = target: Dihydrofolate reductase (Staphylococcus aureus, UniProt P0A017); test: Inhibition of Staphylococcus aureus DHFR assessed as reduction in rate of NADPH consumption
Summary of the method: (§1)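 DHFR activity followed as NADPH consumption at 340 nm over 5 min. Pure enzyme at limiting concentration, 100 μM NADPH, 1 mM dihydrofolate. Buffer: 50 mM KCl, 10 mM 2-mercaptoethanol, 0.5 mM EDTA, 1 mg/ml BSA. Run in triplicate.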

[3] = Stability in mouse liver microsomes assessed as parent compound remaining at 5 ug/ml after 1 hr at 37 degC by reverse phase HPLC method; assay type: ADME; conditions: read-out: Stability
Summary of the method: (§2)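 Mouse liver microsomes (0.5 mg/ml) in 0.1 M potassium phosphate pH 7.4 with 200 μg/ml HPMC, 37°C. NADPH-regenerating system: 1.3 mM NADP+, 3.3 mM glucose 6-phosphate, 0.5 U/ml G6P dehydrogenase, 3.3 mM MgCl2. Final compound concentration 5 μg/ml; start by adding microsomes. Controls: DMSO, and compound without microsomes. Quench with ice-cold ACN, solid-phase cleanup, reversed-phase HPLC. Result is percent parent remaining vs pre-incubation. Half-life from the single time point, assuming first-order kinetics.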

[4] = Drug metabolism in mouse liver microsomes assessed as 4-(3-(4-(2,4-diamino-6-methylpyrimidin-5-yl)but-3-yn-2-yl)-5-methoxyphenyl)pyridine 1-oxide at 10 ug/ml by LC-MS/MS method; assay type: ADME
Summary of the method: (§3)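 Compound at 10 μg/ml incubated 2 h with mouse liver microsomes (0.5 mg/ml protein, 37°C) in 0.1 M potassium phosphate pH 7.4 with 200 μg/ml HPMC and an NADPH-regenerating system. Controls were DMSO alone and reactions quenched with ACN immediately after adding microsomes. Reactions were stopped with equal volume ice-cold ACN, centrifuged, solid-phase purified and analysed by LC-MS/MS. Metabolite share = metabolite AUC / total metabolite AUC in the same injection.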

[5] = Stability in pH 1.2 simulated gastric fluid at 5 ug/ml after 24 hrs at 37 degC by reverse phase HPLC method; assay type: ADME; conditions: simulated gi fluid, pH 1.2, 24 h
Summary of the method: (§4)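 Compounds incubated 24 h at 37°C in the stated fluid containing 200 μg/ml HPMC. Samples taken before and after incubation, quenched with equal volume ice-cold ACN, centrifuged and the supernatant run on reversed-phase HPLC. Stability = AUC after / AUC before incubation.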

[6] = Half life in mouse liver microsomes at 5 ug/ml at 37 degC by reverse phase HPLC method; assay type: ADME; summary of the method: as §2
[7] = Stability in pH 7.4 simulated intestinal fluid at 5 ug/ml after 24 hrs at 37 degC by reverse phase HPLC method; assay type: ADME; conditions: simulated gi fluid, pH 7.4, 24 h; summary of the method: as §4
[8] = Drug metabolism in mouse liver microsomes assessed as 3-(4-(2,4-diamino-6-methylpyrimidin-5-yl)but-3-yn-2-yl)-5-(pyridin-4-yl)phenol formation at 10 ug/ml by LC-MS/MS method; assay type: ADME; summary of the method: as §3
[9] = Drug metabolism in mouse liver microsomes assessed as demethylation at 5 ug/ml after 1 hr at 37 degC by reverse phase HPLC method; assay type: ADME
[10] = Stability in water at 5 ug/ml after 24 hrs at 37 degC by reverse phase HPLC method; assay type: physicochemical; conditions: buffer; summary of the method: as §4
[11] = Drug metabolism in mouse liver microsomes assessed as 4-(3-(4-(2,4-diamino-6-ethylpyrimidin-5-yl)but-3-yn-2-yl)-5-methoxyphenyl)pyridine 1-oxide formation at 10 ug/ml by LC-MS/MS method; assay type: ADME; summary of the method: as §3
[12] = Drug metabolism in mouse liver microsomes assessed as 3-(4-(2,4-diamino-6-ethylpyrimidin-5-yl)but-3-yn-2-yl)-5-(pyridin-4-yl)phenol formation at 10 ug/ml by LC-MS/MS method; assay type: ADME; summary of the method: as §3
[13] = Drug metabolism in mouse liver microsomes assessed as 4-(3-(3-(2,4-diamino-6-ethylpyrimidin-5-yl)prop-2-ynyl)-4-methoxyphenyl)pyridine 1-oxide formation at 10 ug/ml by LC-MS/MS method; assay type: ADME; summary of the method: as §3
[14] = Drug metabolism in mouse liver microsomes assessed as 2-(3-(2,4-diamino-6-ethylpyrimidin-5-yl)prop-2-ynyl)-4-(pyridin-4-yl)phenol formation at 10 ug/ml by LC-MS/MS method; assay type: ADME; summary of the method: as §3
[15] = test system: Liver; test: Drug level in mouse liver microsomes treated with 10 ug/ml 5-(3-(3-methoxy-5-(pyridin-4-yl)phenyl)but-1-ynyl)-6-methylpyrimidine-2,4-diamine by LC-MS/MS method; assay type: ADME; summary of the method: as §3
[16] = test system: Liver; test: Drug level in mouse liver microsomes treated with 10 ug/ml 6-ethyl-5-(3-(3-methoxy-5-(pyridin-4-yl)phenyl)prop-1-ynyl)pyrimidine-2,4-diamine by LC-MS/MS method; assay type: ADME; summary of the method: as §3
[17] = test system: Liver; test: Drug level in mouse liver microsomes treated with 10 ug/ml 6-ethyl-5-(3-(3-methoxy-5-(pyridin-4-yl)phenyl)but-1-ynyl)pyrimidine-2,4-diamine by LC-MS/MS method; assay type: ADME; summary of the method: as §3
[18] = test system: Liver; test: Drug level in mouse liver microsomes treated with 10 ug/ml 6-ethyl-5-(3-(2-methoxy-5-(pyridin-4-yl)phenyl)prop-1-ynyl)pyrimidine-2,4-diamine by LC-MS/MS method; assay type: ADME; summary of the method: as §3
[19] = Drug metabolism in mouse liver microsomes assessed as 2-(4-(2,4-diamino-6-ethylpyrimidin-5-yl)but-3-yn-2-yl)-4-(pyridin-4-yl)phenol formation at 10 ug/ml by LC-MS/MS method; assay type: ADME; summary of the method: as §3
[20] = Drug metabolism in mouse liver microsomes assessed as 4-(3-(4-(2,4-diamino-6-ethylpyrimidin-5-yl)but-3-yn-2-yl)-4-methoxyphenyl)pyridine 1-oxide formation at 10 ug/ml by LC-MS/MS method; assay type: ADME; summary of the method: as §3
[21] = test system: Liver; test: Drug level in mouse liver microsomes treated with 10 ug/ml 6-ethyl-5-(3-(2-methoxy-5-(pyridin-4-yl)phenyl)but-1-ynyl)pyrimidine-2,4-diamine by LC-MS/MS method; assay type: ADME; summary of the method: as §3
[22] = test system: Staphylococcus aureus; test: Antimicrobial activity against Staphylococcus aureus; assay type: functional
[23] = Inhibition of Candida glabrata DHFR; set-up: species or system Nakaseomyces glabratus; summary of the method: as §1

SMILES: COc1cc(C(C)C#Cc2c(C)nc(N)nc2N)cc(N2CCOCC2)c1 (configuration not stated)
solubility kinetic [1]: > 80 µg/mL

SMILES: CCc1nc(N)nc(N)c1C#CC(C)c1cc(OC)cc(N2CCOCC2)c1 (configuration not stated)
solubility kinetic [1]: > 80 µg/mL
IC50 [2]: 26 nM

SMILES: COc1cc(-c2ccncc2)cc(C(C)C#Cc2c(C)nc(N)nc2N)c1 (configuration not stated)
remaining at 1 h, 5 ug/ml [3]: 33.7%
Drug metabolism [4]: metabolite_detected
Stability [5]: Stable
half-life at 5 ug/ml [6]: 38 min
Stability [7]: Stable
Drug metabolism [8]: metabolite_detected
Drug metabolism [9]: 15.9%
Stability [10]: Stable

SMILES: Cc1nc(N)nc(N)c1C#CC(C)c1cc(O)cc(-c2ccncc2)c1 (configuration not stated)
Drug metabolism [15]: metabolite_detected

SMILES: CCc1nc(N)nc(N)c1C#CCc1cc(OC)cc(-c2cc[n+]([O-])cc2)c1
Drug metabolism [16]: metabolite_detected

SMILES: CCc1nc(N)nc(N)c1C#CC(C)c1cc(OC)cc(-c2cc[n+]([O-])cc2)c1 (configuration not stated)
Drug metabolism [17]: metabolite_detected

SMILES: CCc1nc(N)nc(N)c1C#CC(C)c1cc(-c2cc[n+]([O-])cc2)ccc1OC (configuration not stated)
IC50 [2]: 45 nM
Drug metabolism [21]: metabolite_detected

SMILES: COc1cc(C(C)C#Cc2c(C)nc(N)nc2N)cc(N2CCNCC2)c1 (configuration not stated)
MIC [22]: 91.5 µg/mL (≈ 250 µM)
solubility kinetic [1]: 60 µg/mL (≈ 164 µM)
IC50 [2]: 130 nM

SMILES: COc1cc(-c2cc[n+]([O-])cc2)cc(C(C)C#Cc2c(C)nc(N)nc2N)c1 (configuration not stated)
Drug metabolism [15]: metabolite_detected

SMILES: COc1cc(-c2ccccc2)cc(C(C)C#Cc2c(C)nc(N)nc2N)c1 (configuration not stated)
MIC [22]: 0.72 µg/mL (≈ 2.01 µM)
solubility kinetic [1]: 20 µg/mL (≈ 55.8 µM)
IC50 [2]: 61 nM

SMILES: COc1cc(-c2cc(C)cc(C)c2)cc(C(C)C#Cc2c(C)nc(N)nc2N)c1 (configuration not stated)
IC50 [23]: 0.5 nM

The next lines start with the values.

remaining at 1 h, 5 ug/ml [3]: 29.2%
Stability [5]: Stable
half-life at 5 ug/ml [6]: 34 min
Drug metabolism [11]: metabolite_detected
Stability [7]: Stable
Drug metabolism [12]: metabolite_detected
Drug metabolism [9]: 28%
Stability [10]: Stable
SMILES: CCc1nc(N)nc(N)c1C#CC(C)c1cc(OC)cc(-c2ccncc2)c1 (configuration not stated)

remaining at 1 h, 5 ug/ml [3]: 0%
Stability [5]: Stable
half-life at 5 ug/ml [6]: < 10 min
Stability [7]: Stable
Drug metabolism [9]: 6.3%
Stability [10]: Stable
SMILES: CCc1nc(N)nc(N)c1C#CCc1cc(OC)cc(-c2ccncc2)c1

remaining at 1 h, 5 ug/ml [3]: 26.5%
Stability [5]: Stable
half-life at 5 ug/ml [6]: 31 min
Drug metabolism [13]: metabolite_detected
Stability [7]: Stable
Drug metabolism [14]: metabolite_detected
Drug metabolism [9]: 19.7%
Stability [10]: Stable
SMILES: CCc1nc(N)nc(N)c1C#CCc1cc(-c2ccncc2)ccc1OC

Drug metabolism [16]: metabolite_detected
SMILES: CCc1nc(N)nc(N)c1C#CCc1cc(O)cc(-c2ccncc2)c1

Drug metabolism [18]: metabolite_detected
SMILES: CCc1nc(N)nc(N)c1C#CCc1cc(-c2ccncc2)ccc1O

Drug metabolism [17]: metabolite_detected
SMILES: CCc1nc(N)nc(N)c1C#CC(C)c1cc(O)cc(-c2ccncc2)c1 (configuration not stated)

half-life at 5 ug/ml [6]: 65 min
Drug metabolism [19]: metabolite_detected
Drug metabolism [20]: metabolite_detected
SMILES: CCc1nc(N)nc(N)c1C#CC(C)c1cc(-c2ccncc2)ccc1OC (configuration not stated)
